Data set [1] in a line: Zinc chelating activity mediated inhibition of Clostridium botulinum BoNT/A1 LC (1 to 425 residues) activity using SNAPtide as substrate incubated with enzyme for 30 mins followed by substrate addition and measured for 20 mins by FRET assay relative to control. A digest of the protocol:
(§1)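 Enzyme was truncated BoNT/A1 LC (1–425) at 10 nM final, incubated with compound for 30 min at 25 °C in 40 mM HEPES pH 7.4 with 0.01% Triton X-100. SNAPtide substrate followed at 3.8 µM final. Fluorescence rate (ex 490/em 523 nm) read immediately for 20 min. Technical and experimental triplicate.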

Data set [2] deals with Clostridium botulinum. Put plainly: Zinc chelating activity mediated inhibition of Clostridium botulinum BoNT/A1 LC (1 to 425 residues) activity using SNAPtide as substrate at 50 uM incubated with enzyme for 30 mins followed by substrate addition and measured for 20 mins by FRET assay relative to control. The conditions noted are these: time 50.0 min. A digest of the protocol: as §1

Data set [3] in a line: Zinc chelating activity mediated inhibition of Clostridium botulinum Hall A hyper BoNT/A1activity assessed as inhibition of BoNT/A1-induced neurotoxicity in hIPSC derived GABA neurons by measuring protection against SNAP-25 cleavage incubated for 30 mins post BoNT/A1 addition and measured at 7 hrs post-toxin addition by Western blot analysis. (In general: In western blotting, separated proteins are transferred to a membrane and probed.)

In data set [4] the test system is Clostridium botulinum. Nature of the data set: Zinc chelating activity mediated inhibition of Clostridium botulinum BoNT/A1 LC (1 to 425 residues) activity using SNAPtide as substrate at 1 mM incubated with enzyme for 30 mins followed by substrate addition and measured for 20 mins by FRET assay relative to control. Conditions: time 50.0 min. Summed up:
as §1

Data set [5] can be described thus: Selectivity index, ratio of IC50 for zinc chelation-mediated inhibition of Clostridium botulinum BoNT/A1 LC (1 to 425 residues) to IC50 for MMP13 (unknown origin). It is filed as toxicity.
Data set [6] can be described thus: Selectivity index, ratio of IC50 for zinc chelation-mediated inhibition of Clostridium botulinum BoNT/A1 LC (1 to 425 residues) to IC50 for MMP19 (unknown origin). It is filed as toxicity.
Data set [7] can be described thus: Selectivity index, ratio of IC50 for zinc chelation-mediated inhibition of Clostridium botulinum BoNT/A1 LC (1 to 425 residues) to IC50 for MMP3 (unknown origin). In kind it is toxicity.
Data set [8] concerns Clostridium botulinum. Put plainly: Selectivity index, ratio of IC50 for zinc chelation-mediated inhibition of Clostridium botulinum Hall A hyper BoNT/A1 activity assessed as protection against SNAP-25 cleavage in hIPSC-derived GABA neurons to IC50 for zinc chelation-mediated inhibition of Clostridium botulinum BoNT/A1 LC (1 to 425 residues).
A short description of data set [9]: Selectivity index, ratio of IC50 for zinc chelation-mediated inhibition of Clostridium botulinum BoNT/A1 LC (1 to 425 residues) to IC50 for MMP2 (unknown origin). It is filed as toxicity.
Data set [10] has as its system Clostridium botulinum. Nature of the data set: Competitive active site zinc chelating activity mediated inhibition of Clostridium botulinum BoNT/A1 LC (1 to 425 residues) activity at 0.1 to 10 uM using SNAPtide as substrate incubated with enzyme for 30 mins in presence of DCHA followed by substrate addition and measured for 20 mins by FRET assay. The conditions noted are these: dose 0.1-10 µM, time 50.0 min. Summed up:
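BoNT/A1 LC (1–425), 10 nM final, preincubated with compound for 30 min at room temperature in 40 mM HEPES pH 7.4 with 0.01% Triton X-100. SNAPtide added to 3.8 µM final. Fluorescence rate (ex 490/em 523 nm) read for 20 min. Technical and experimental triplicate.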

Data set [11] can be described thus: Selectivity index, ratio of IC50 for zinc chelation-mediated inhibition of Clostridium botulinum BoNT/A1 LC (1 to 425 residues) to IC50 for MMP1 (unknown origin). It is filed as toxicity.
Data set [12] is described as follows: Selectivity index, ratio of IC50 for zinc chelation-mediated inhibition of Clostridium botulinum BoNT/A1 LC (1 to 425 residues) to IC50 for MMP8 (unknown origin). It is filed as toxicity.
Data set [13] in a line: Selectivity index, ratio of IC50 for zinc chelation-mediated inhibition of Clostridium botulinum BoNT/A1 LC (1 to 425 residues) to IC50 for MMP7 (unknown origin). In kind it is toxicity.

The results in this text go back to ChEMBL document CHEMBL4673198, “Identification of 3-hydroxy-1,2-dimethylpyridine-4(1H)-thione as a metal-binding motif for the inhibition of botulinum neurotoxin A” (RSC Med Chem, 2021).

The source made the active and inactive calls. The rule behind the calls is not given here.

Broadly, the IC50 is the concentration needed to halve the response being measured. Regarding `Cc1c(O)c(=S)ccn1CC12CC3CC(CC(C3)C1)C2`, the midpoint of inhibition in data set [1], the IC50, lay at 4.9 µM.

As a reminder, the inhibition is how much of the control response was suppressed. Lower therefore signals little suppression. In data set [2], `Cc1c(O)c(=S)ccn1Cc1ccccc1` gave an inhibition of 55%. In data set [2], `COc1ccc(-n2ccc(=S)c(O)c2C)cc1OC` registered an inhibition of 12%. In data set [1], `Cc1c(O)c(=S)ccn1CCC12CC3CC(CC(C3)C1)C2` yielded an IC50 of more than 50 µM. On to `Cc1c(O)c(=S)ccn1-c1ccc(F)cc1`, for which, in data set [2], the inhibition was 37%.

Regarding `COc1cccc(CCn2ccc(=S)c(O)c2C)c1`, in data set [2], the inhibition turned out to be 62%. The same measure, in the same setting: the value for `COc1cccc(Cn2ccc(=S)c(O)c2C)c1` was 65%. `Cc1c(O)c(=S)ccn1Cc1ccc(-c2ccc(F)cc2)cc1`: the IC50 in data set [3] amounted to 33 µM; in [1], 1.4 µM. Molecule `Cc1c(O)c(=S)ccn1Cc1ccc(O)cc1` came in with an IC50 in data set [1] of more than 50 µM. In turn, `Cc1c(O)c(=S)ccn1Cc1ccc(-c2ccc3ccccc3c2)cc1` yielded an inhibition in data set [2] of 60%. For `CCn1ccc(=S)c(O)c1C`, in data set [4], the inhibition was more than 95%. As for `Cc1c(O)c(=S)ccn1Cc1ccc([N+](=O)[O-])cc1`, the half-inhibitory concentration (IC50) came to 100 µM in data set [3] and 3 µM in data set [1].

In the case of `COc1ccc(Cn2ccc(=S)c(O)c2C)cc1`, in data set [1], half-maximal inhibition (IC50) was put at 31.9 µM. With `Cc1c(O)c(=S)ccn1CCc1ccccc1`, the inhibition in [2] was 48%.

For the molecule `c1cnc2c(c1)ccc1cccnc12`, the inhibition in [4] is more than 95%. In data set [2], `Cc1c(O)c(=S)ccn1-c1cc(C(F)(F)F)cc(C(F)(F)F)c1` had an inhibition of 0%. In [2], `Cc1c(O)c(=S)ccn1-c1ccc(N2CCOCC2)cc1` showed an inhibition of 0%.

Regarding `Cc1c(O)c(=S)ccn1Cc1ccc(Cl)cc1Cl`, in data set [1], the IC50 is more than 50 µM. `Cc1c(O)c(=S)ccn1-c1ccc(F)c(C(F)(F)F)c1` yielded an inhibition in [2] of 0%. In turn, `Cc1c(O)c(=S)ccn1C` came in with an inhibition in [4] of more than 95%.

`CCOc1ccc(-n2ccc(=S)c(O)c2C)cc1`: the inhibition in data set [2] amounted to 80%. With `Cc1c(O)c(=S)ccn1-c1ccc(N)cc1`, the inhibition in [2] amounted to 16%. Still for that read-out and setting: then `Cc1c(O)c(=S)ccn1Cc1ccc(F)cc1`, with 64%.

The molecule `CCc1c(O)c(=S)ccn1CC` showed an inhibition in [4] of more than 95%. For `Cc1c(O)c(=S)ccn1Cc1ccc(-c2ccc3c(c2)OCO3)cc1`, the IC50 in [3] stood at 51 µM; in data set [1], 1.4 µM. The like results for `Cc1c(O)c(=S)ccn1Cc1ccc(-c2ccc(Cl)cc2)cc1` were, in that order, 31 µM and 1.3 µM. For `Cc1ccc(CCn2ccc(=S)c(O)c2C)cc1`, half-maximal inhibition in [1] (IC50) required 3.2 µM. This molecule returned an inhibition in data set [2] of 81%. Turning to `Cc1c(O)c(=S)ccn1Cc1ccc(-c2ccc(F)c(F)c2)cc1`, the values for the IC50 in [3] and in data set [1] were 39 µM and 1.8 µM, respectively. `Cc1ccc(Cn2ccc(=S)c(O)c2C)cc1`: it took 5 µM to reach half-maximal inhibition in data set [1] (IC50). Still for that read-out and setting: the value for `Cc1c(O)c(=S)ccn1CCc1ccc(Cl)cc1` was 1.9 µM. In turn, `O=C(O)c1cccc(C(=O)O)n1` showed an inhibition in [4] of more than 95%. With `Cc1c(O)c(=S)ccn1CCc1ccc(-c2ccccc2)cc1`, the “Ratio IC50” value in data set [5] is 2; in data set [6], 2; in [7], 2; in [8] it was 7; in [9] it was 2; in data set [11], 2. Moreover, the “Ratio IC50” value in data set [12] and in data set [13] was 2 each time. Also, the result in [10] was Active. Also, the values for the IC50 in data set [3] and in data set [1] were 13 µM and 1.8 µM, respectively.

Take `COc1ccccc1Cn1ccc(=S)c(O)c1C`: in data set [2], the inhibition was found to be 71%.

Molecule `Cc1c(O)c(=S)ccn1Cc1ccc(Cl)cc1` had an IC50 in data set [1] of 11.3 µM. Turning to `Cc1c(O)c(=S)ccn1-c1ccc(Nc2ccccc2)cc1`, in data set [2], the inhibition was found to be 14%.

`Cc1c(O)c(=S)ccn1Cc1ccc(Br)cc1` had an IC50 in data set [1] of 2.2 µM. The same measure, in the same setting: the value for `Cc1ccc(CCn2ccc(=S)c(O)c2C)cc1C` was 2.8 µM. Consider `O=C(O)c1ccc2cccc(O)c2n1`, for which, in data set [4], the inhibition is more than 95%. In [2], `COc1ccc(CCn2ccc(=S)c(O)c2C)cc1` gave an inhibition of 57%. Still for that read-out and setting: the value for `Cc1c(O)c(=S)ccn1Cc1cccnc1` was 52%. For the molecule `Cc1ccc(CCn2ccc(=S)c(O)c2C)c(C)c1`, the IC50 in data set [1] stood at 1.7 µM. Regarding `Cc1c(O)c(=S)ccn1CCc1ccc(Cl)cc1Cl`, the IC50 in data set [3] was found to be 200 µM; in data set [1], 1.6 µM.
